Converted amounts (≈) assume the structure as drawn. The source made the active and inactive calls. The rule behind the calls is not given here.
Experiments:
Nakaseomyces glabratus = assay: Antifungal activity against Candida glabrata 537 after 24 hrs by serial dilution method; format: functional; details: Nakaseomyces glabratus, 537, 24 h
Aspergillus fumigatus = assay: Antifungal activity against Aspergillus fumigatus 07544 after 7 days by serial dilution method; format: functional; details: Aspergillus fumigatus, 07544, 168 h
Candida albicans [1] = assay: Fungicidal activity against fluconazole-sensitive Candida albicans SC5314 at 32 ug/ml after 12 to 48 hrs; format: functional, organism-based
Summary of the method: (§1)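 Time-kill: C. albicans (SC5314 or 103) inoculated at 10^5 CFU/mL, untreated or with drug (2–32 μg/mL; fluconazole 32 μg/mL reference); CFU/mL counted after 0, 12, 24 and 48 h.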

Cryptococcus neoformans = assay: Antifungal activity against Cryptococcus neoformans 32609 after 72 hrs by serial dilution method; format: functional; details: Cryptococcus neoformans, 32609, 72 h
Candida albicans [2] = assay: Antifungal activity against fluconazole-sensitive Candida albicans SC5314 after 24 hrs by serial dilution method; format: functional; details: SC5314, 24 h
Trichophyton rubrum = assay: Antifungal activity against Trichophyton rubrum Cmccftla after 7 days by serial dilution method; format: functional; details: 168 h
Candida parapsilosis = assay: Antifungal activity against Candida parapsilosis ATCC 22019 after 24 hrs by serial dilution method; format: functional; details: Lodderomyces parapsilosis, ATCC 22019, 24 h
Nannizzia gypsea = assay: Antifungal activity against Microsporum gypseum Cmccfmza after 7 days by serial dilution method; format: functional; details: 168 h
Candida albicans [3] = assay: Fungicidal activity against fluconazole-sensitive Candida albicans SC5314 assessed as reduction in fungi density after 24 hrs; format: functional, organism-based; summary of the method: as §1
Candida albicans [4] = assay: Antifungal activity against fluconazole-sensitive Candida albicans SC5314 assessed as cell membrane damage at 8 ug/ml after 8 hrs by TEM analysis; format: functional, organism-based
Summary of the method: (§2)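 Transmission electron microscopy of C. albicans SC5314 cells exposed to 8 μg/mL drug for 8 h; untreated cells as reference; cell wall, membrane, cytoplasm and vacuole morphology inspected.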

Candida albicans [5] = assay: Antifungal activity against fluconazole-resistant Candida albicans 805 after 24 hrs by serial dilution method; format: functional; details: Candida albicans, 805, 24 h
Candida albicans [6] = assay: Inhibition of biofilm formation of fluconazole-sensitive Candida albicans SC5314 at 64 ug/ml after 48 hrs by XTT assay relative to control; format: functional
Summary of the method: (§3)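 Biofilm formation by C. albicans SC5314 or 103 in presence of 2–64 μg/mL drug (fluconazole 64 μg/mL reference); quantified by XTT reduction as % of blank control; mean ± standard deviation of three independent experiments, ANOVA and Student t test.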

Candida tropicalis = assay: Antifungal activity against Candida tropicalis after 7 days by serial dilution method; format: functional; details: 168 h
Candida albicans [7] = assay: Antifungal activity against fluconazole-sensitive Candida albicans SC5314 assessed as change in lanosterol composition at 8 ug/ml after 24 hrs by GC-MS analysis (reference value: 1.5%); format: functional
Summary of the method: (§4)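 C. albicans SC5314 exposed to 8 μg/mL for 24 h, sterols analysed by GC-MS with cholesterol internal standard; each sterol expressed as % of total sterol fraction versus no-drug control; average of three independent experiments.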

Candida albicans [8] = assay: Inhibition of hyphal growth of fluconazole-sensitive Candida albicans SC5314 at 8 ug/ml after 16 hrs by light microscopic analysis; format: functional, organism-based
Summary of the method: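 C. albicans SC5314 incubated in RPMI 1640 liquid medium at 37 °C for 16 h with or without drug (2–8 μg/mL); hyphal, pseudohyphal or yeast morphology scored microscopically against blank control.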

Candida albicans [9] = assay: Antifungal activity against fluconazole-sensitive Candida albicans SC5314 assessed as change in sterol composition at 8 ug/ml after 24 hrs by GC-MS analysis (reference value: 8.5%); format: functional; summary of the method: as §4
Candida albicans [10] = assay: Antifungal activity against fluconazole-sensitive Candida albicans SC5314 assessed as abnormal cell shape at 8 ug/ml after 8 hrs by TEM analysis; format: functional, organism-based; summary of the method: as §2
Pichia kudriavzevii = assay: Antifungal activity against Candida krusei 0710397 after 7 days by serial dilution method; format: functional; details: Pichia kudriavzevii, 0710397, 168 h
Candida albicans [11] = assay: Antifungal activity against fluconazole-resistant Candida albicans 100 after 24 hrs by serial dilution method; format: functional; details: Candida albicans, 100, 24 h
Candida albicans [12] = assay: Antifungal activity against fluconazole-resistant Candida albicans 103 after 24 hrs by serial dilution method; format: functional; details: Candida albicans, 103, 24 h
Candida albicans [13] = assay: Antifungal activity against fluconazole-resistant Candida albicans 07109 after 24 hrs by serial dilution method; format: functional; details: Candida albicans, 07109, 24 h
Candida albicans [14] = assay: Inhibition of biofilm formation of fluconazole-resistant Candida albicans 103 at 64 ug/ml after 48 hrs by XTT assay; format: functional, organism-based; summary of the method: as §3
Candida albicans [15] = assay: Antifungal activity against fluconazole-sensitive Candida albicans SC5314 assessed as change in ergosterol composition at 8 ug/ml after 24 hrs by GC-MS analysis (reference value: 90%); format: functional; summary of the method: as §4
Candida albicans [16] = assay: Antifungal activity against fluconazole-sensitive Candida albicans SC5314 assessed as change in obtusifoliol composition at 8 ug/ml after 24 hrs by GC-MS analysis relative to control; format: functional; summary of the method: as §4
Candida albicans [17] = assay: Antifungal activity against fluconazole-sensitive Candida albicans SC5314 assessed as change in eburicol composition at 8 ug/ml after 24 hrs by GC-MS analysis relative to control; format: functional; summary of the method: as §4

Structure (SMILES) | MIC80 (Nakaseomyces glabratus) | MIC80 (Aspergillus fumigatus) | MIC80 (Cryptococcus neoformans) | MIC80 (Candida albicans [2]) | MIC80 (Trichophyton rubrum) | MIC80 (Candida parapsilosis) | MIC80 (Nannizzia gypsea) | also measured
Cc1ccc2c(c1)[C@@H]1CN(C)CC[C@@H]1N2C(=O)c1ccc2ccccc2c1 | > 64 µg/mL | > 64 µg/mL | 8 µg/mL (≈ 22.4 µM) | 32 µg/mL (≈ 89.8 µM) | 16 µg/mL (≈ 44.9 µM) | 16 µg/mL (≈ 44.9 µM) | 32 µg/mL (≈ 89.8 µM) | Activity (Candida albicans [1]): Active
OC(Cn1cncn1)(Cn1cncn1)c1ccc(F)cc1F [FLUCONAZOLE] | 0.5 µg/mL (≈ 1.63 µM) | > 64 µg/mL | 2 µg/mL (≈ 6.53 µM) | 0.5 µg/mL (≈ 1.63 µM) | 4 µg/mL (≈ 13.1 µM) | 2 µg/mL (≈ 6.53 µM) | 1 µg/mL (≈ 3.27 µM) | Activity (Candida albicans [3]): inactive; Activity (Candida albicans [4]): Active; Activity (Candida albicans [1]): Active; MIC80 (Candida albicans [5]): > 1020 µg/mL; inhibition (Candida albicans [6]): inactive; MIC80 (Candida tropicalis): 1 µg/mL (≈ 3.27 µM); Activity (Candida albicans [7]): 5.9%; growth inhibition (GI) (Candida albicans [8]): inactive; Activity (Candida albicans [9]): 4.8%; Activity (Candida albicans [10]): Active; MIC80 (Pichia kudriavzevii): 4 µg/mL (≈ 13.1 µM); MIC80 (Candida albicans [11]): > 1020 µg/mL; MIC80 (Candida albicans [12]): 4 µg/mL (≈ 13.1 µM); MIC80 (Candida albicans [13]): > 1020 µg/mL; inhibition (Candida albicans [14]): inactive; Activity (Candida albicans [15]): 0.6%; Activity (Candida albicans [16]): 6.5%; Activity (Candida albicans [17]): 82.2%
CN1CCc2c(c3cc(Cl)ccc3n2CC(O)c2ccccc2)C1 (stereo not drawn) | 32 µg/mL (≈ 93.9 µM) | > 64 µg/mL | 32 µg/mL (≈ 93.9 µM) | > 64 µg/mL | > 64 µg/mL | 64 µg/mL (≈ 188 µM) | 32 µg/mL (≈ 93.9 µM) | 
CN1CCc2c(c3cc(Cl)ccc3n2Cc2cccc(Cl)c2)C1 | 16 µg/mL (≈ 46.3 µM) | 32 µg/mL (≈ 92.7 µM) | 16 µg/mL (≈ 46.3 µM) | 64 µg/mL (≈ 185 µM) | 8 µg/mL (≈ 23.2 µM) | 32 µg/mL (≈ 92.7 µM) | 16 µg/mL (≈ 46.3 µM) | 
Cc1ccc2c3c(n(CCCOc4ccc(Cl)cc4)c2c1)CCN(C)C3 | 16 µg/mL (≈ 43.4 µM) | 16 µg/mL (≈ 43.4 µM) | 8 µg/mL (≈ 21.7 µM) | 32 µg/mL (≈ 86.7 µM) | 8 µg/mL (≈ 21.7 µM) | 16 µg/mL (≈ 43.4 µM) | 8 µg/mL (≈ 21.7 µM) | 
CN1CCc2c(c3cc(Cl)ccc3n2Cc2ccc(Cl)cc2)C1 | 16 µg/mL (≈ 46.3 µM) | 64 µg/mL (≈ 185 µM) | 16 µg/mL (≈ 46.3 µM) | 64 µg/mL (≈ 185 µM) | 64 µg/mL (≈ 185 µM) | 64 µg/mL (≈ 185 µM) | 16 µg/mL (≈ 46.3 µM) | 
CCCN1CCc2c(c3cc(Cl)ccc3n2CCCOc2ccc(Cl)cc2)C1 | 16 µg/mL (≈ 38.3 µM) | > 64 µg/mL | 16 µg/mL (≈ 38.3 µM) | > 64 µg/mL | > 64 µg/mL | 64 µg/mL (≈ 153 µM) | 16 µg/mL (≈ 38.3 µM) | 
CN1CCc2c(c3cccc(Cl)c3n2CCCOc2ccc(Cl)cc2)C1 | 32 µg/mL (≈ 82.2 µM) | > 64 µg/mL | 16 µg/mL (≈ 41.1 µM) | 32 µg/mL (≈ 82.2 µM) | > 64 µg/mL | 32 µg/mL (≈ 82.2 µM) | 16 µg/mL (≈ 41.1 µM) | 
CCN1CCc2c(c3cc(Cl)ccc3n2CCCOc2ccc(Cl)cc2)C1 | 32 µg/mL (≈ 79.3 µM) | > 64 µg/mL | 16 µg/mL (≈ 39.7 µM) | 64 µg/mL (≈ 159 µM) | > 64 µg/mL | 64 µg/mL (≈ 159 µM) | 32 µg/mL (≈ 79.3 µM) | 
CN1CCc2c(c3cc(C(F)(F)F)ccc3n2CCCOc2ccc(Cl)cc2)C1 | 64 µg/mL (≈ 151 µM) | > 64 µg/mL | 64 µg/mL (≈ 151 µM) | > 64 µg/mL | 64 µg/mL (≈ 151 µM) | > 64 µg/mL | 64 µg/mL (≈ 151 µM) | 
CN1CCc2c(c3cc(Cl)ccc3n2C(=O)c2ccc(Cl)cc2)C1 | 32 µg/mL (≈ 89.1 µM) | > 64 µg/mL | 32 µg/mL (≈ 89.1 µM) | > 64 µg/mL | 32 µg/mL (≈ 89.1 µM) | 64 µg/mL (≈ 178 µM) | > 64 µg/mL | 
CN1CCc2c(c3cc(Cl)cc(Cl)c3n2CCCOc2ccc(Cl)cc2)C1 | > 64 µg/mL | > 64 µg/mL | 16 µg/mL (≈ 37.8 µM) | > 64 µg/mL | > 64 µg/mL | > 64 µg/mL | 16 µg/mL (≈ 37.8 µM) | 

Reference: ChEMBL document CHEMBL3286225, “Novel carboline derivatives as potent antifungal lead compounds: design, synthesis, and biological evaluation” (ACS Med Chem Lett, 2014)
